Reference: ChEMBL document CHEMBL1128333, “Derivatives of cis-2-amino-8-hydroxy-1-methyltetralin: mixed 5-HT1A-receptor agonists and dopamine D2-receptor antagonists” (J Med Chem, 1995)

Tests used:
Rattus norvegicus [1] = species on record: Rattus norvegicus; assay: 5-HIAA (5-Hydroxyindoleacetic acid) content of rat hippocampus reflecting 5-HT metabolism and turnover; format: functional; set-up: concentration or dose not given beside the values
Summary of the method: (§1)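 Male Sprague–Dawley rats (260–310 g) received compound sc in 0.9% NaCl; saline controls. Rats were decapitated 35–45 min post-injection, and hippocampus and striatum were dissected and frozen. Tissue was homogenized in 0.1 M perchloric acid with α-methyl-5-hydroxytryptophan as internal standard, centrifuged and filtered, then analysed by HPLC-EC at 0.85 V (mobile phase pH 2.69, 35 °C). Values are percent of control, mean ± SEM.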

Rattus norvegicus [2] = species on record: Rattus norvegicus; assay: DOPAC (3,4-dihydroxyphenylacetic acid) content of rat striatum reflecting DA metabolism and turnover; format: functional; set-up: concentration or dose not given beside the values; summary of the method: as §1
Rattus norvegicus [3] = assay: Change in body temperature in rats after subcutaneous administration; format: functional
Summary of the method: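 Rectal temperature was taken with an electrical thermometer, probe inserted 3.5 cm, before and 30 min after sc injection in 0.9% NaCl. Values are the change from the preinjection reading, analysed by Tukey HSD versus saline-treated rats. Male Sprague–Dawley rats, 260–310 g.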

Rattus norvegicus [4] = assay: Forepaw treading (FPT) behavior was studied in rats after subcutaneous administration of 32 uM/Kg of compound; 0/5; format: functional
Rattus norvegicus [5] = species on record: Rattus norvegicus; assay: 5-HT content of rat hippocampus reflecting 5-HT metabolism and turnover; format: functional; set-up: concentration or dose not given beside the values; summary of the method: as §1
[6] = molecular target: T1, 5-hydroxytryptamine receptor 1A (Rattus norvegicus, UniProt P19327); assay: Binding affinity for 5-hydroxytryptamine 1A receptor in rat brain tissue using [3H]8-OH-DPAT as radioligand; format: tissue-based
T1 sequence (P19327 whole entry): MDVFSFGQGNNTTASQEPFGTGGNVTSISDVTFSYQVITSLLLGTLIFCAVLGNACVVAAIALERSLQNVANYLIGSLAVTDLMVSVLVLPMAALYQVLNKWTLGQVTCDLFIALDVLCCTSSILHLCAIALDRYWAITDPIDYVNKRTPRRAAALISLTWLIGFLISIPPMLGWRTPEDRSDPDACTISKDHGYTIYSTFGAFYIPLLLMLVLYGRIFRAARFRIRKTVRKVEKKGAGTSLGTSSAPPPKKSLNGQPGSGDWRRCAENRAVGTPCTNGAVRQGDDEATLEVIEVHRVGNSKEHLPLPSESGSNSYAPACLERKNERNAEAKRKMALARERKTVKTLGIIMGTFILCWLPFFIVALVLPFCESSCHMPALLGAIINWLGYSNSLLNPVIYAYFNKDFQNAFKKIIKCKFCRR
Summary of the method: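 Membranes from male Sprague–Dawley rat cortex plus hippocampus, homogenized in 50 mM Tris-HCl with 4.0 mM CaCl2 and 5.7 mM ascorbic acid, pH 7.5, and preincubated 10 min at 37 °C with 10 μM pargyline. Assay used 5 mg/mL tissue and 2 nM [3H]-8-OH-DPAT, 10 min at 37 °C. Nonspecific binding was defined with 10 μM 5-HT. Bound ligand was separated on GF/B filters and counted; data were fitted by nonlinear regression.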

Rattus norvegicus [7] = assay: Flat body posture behavior was studied in rats after subcutaneous administration of 32 uM/Kg of compound; 0/5; format: functional
Rattus norvegicus [8] = species on record: Rattus norvegicus; assay: Ratio of serotonin turnover (5HIAA to 5-HT) in rat brain hippocampus compared to control; format: functional; summary of the method: as §1
Rattus norvegicus [9] = assay: Cage leaving response was studied in rats after subcutaneous administration of 32 uM/Kg of compound; 3/5; format: functional
Rattus norvegicus [10] = species on record: Rattus norvegicus; assay: DA (dopamine) content of rat striatum reflecting DA metabolism and turnover; format: functional; summary of the method: as §1
Rattus norvegicus [11] = species on record: Rattus norvegicus; assay: HVA (Homovanillic acid)content of rat striatum reflecting DA metabolism and turnover; format: functional; set-up: concentration or dose not given beside the values
Rattus norvegicus [12] = species on record: Rattus norvegicus; assay: Ratio of turnover (DOPAC to DA) in rat brain striatum compared to control.; format: functional; summary of the method: as §1
Rattus norvegicus [13] = assay: Cage leaving response was studied in rats after subcutaneous administration of 32 uM/Kg of compound; 0/5; format: functional
Rattus norvegicus [14] = assay: Forepaw treading (FPT) behavior was studied in rats after subcutaneous administration of 32 uM/Kg of compound; 5/5; format: functional
Rattus norvegicus [15] = assay: Flat body posture behavior was studied in rats after subcutaneous administration of 32 uM/Kg of compound; 5/5; format: functional
Rattus norvegicus [16] = assay: Cage leaving response was studied in rats after subcutaneous administration of 32 uM/Kg of compound; 2/4; format: functional
Rattus norvegicus [17] = assay: Forepaw treading (FPT) behavior was studied in rats after subcutaneous administration of 32 uM/Kg of compound; 0/4; format: functional
Summary of the method: (§2)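 Test compounds were given at 32 μmol/kg and the reference 5-HT1A agonist at 1 μmol/kg. Flat body posture, forepaw treading and hind limb abduction were each scored as absent or present. Values are animals showing the behavior out of animals tested, analysed by Fisher's exact test. Male Sprague–Dawley rats, 260–310 g.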

Rattus norvegicus [18] = assay: Flat body posture behavior was studied in rats after subcutaneous administration of 32 uM/Kg of compound; 0/4; format: functional; summary of the method: as §2
D(2) dopamine receptor = D(2) dopamine receptor (Homo sapiens, UniProt P14416); assay: In vitro binding affinity towards human Dopamine receptor D2A was determined in mouse fibroblast LtK cells using [3H]raclopride; format: cell-based
Chain of D(2) dopamine receptor (P14416 whole entry): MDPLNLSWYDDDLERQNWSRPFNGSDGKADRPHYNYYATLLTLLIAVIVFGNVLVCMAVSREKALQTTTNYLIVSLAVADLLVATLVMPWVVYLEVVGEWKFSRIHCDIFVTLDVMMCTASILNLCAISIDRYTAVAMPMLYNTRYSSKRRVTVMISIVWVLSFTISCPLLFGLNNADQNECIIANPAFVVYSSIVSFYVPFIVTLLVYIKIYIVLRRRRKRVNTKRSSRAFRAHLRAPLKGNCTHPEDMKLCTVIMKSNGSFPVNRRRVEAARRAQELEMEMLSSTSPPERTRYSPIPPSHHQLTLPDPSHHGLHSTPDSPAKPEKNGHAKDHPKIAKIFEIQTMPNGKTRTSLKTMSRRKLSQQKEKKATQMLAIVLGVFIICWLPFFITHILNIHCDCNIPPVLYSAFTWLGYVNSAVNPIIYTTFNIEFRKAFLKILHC
Summary of the method: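 Membranes from Ltk− mouse fibroblasts stably expressing human D2A receptors, at 80–100 pM receptor. Buffer was 50 mM Tris-HCl, 120 mM NaCl, 5 mM KCl, 1.5 mM CaCl2, 4 mM MgCl2, 1 mM EDTA, pH 7.4. Incubation with [3H]raclopride was 60 min at 22 °C, in duplicate, with 1 μM (+)-butaclamol for nonspecific binding. Bound ligand was separated on GF/B filters; data were fitted by nonlinear regression.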

Rattus norvegicus [19] = assay: Forepaw treading (FPT) behavior was studied in rats after subcutaneous administration of 32 uM/Kg of compound; 4/4; format: functional; summary of the method: as §2
Rattus norvegicus [20] = assay: Flat body posture behavior was studied in rats after subcutaneous administration of 32 uM/Kg of compound; 4/4; format: functional; summary of the method: as §2
Rattus norvegicus [21] = assay: Cage leaving response was studied in rats after subcutaneous administration of 32 uM/Kg of compound; 0/4; format: functional
Rattus norvegicus [22] = assay: Cage leaving response was studied in rats after subcutaneous administration of 32 uM/Kg of compound; 3/4; format: functional

SMILES | Control (Rattus norvegicus [1]) | Control (Rattus norvegicus [2]) | Change of body temperature (Rattus norvegicus [3]) | Control (Rattus norvegicus [5]) | Ki [6] | Ratio (Rattus norvegicus [8]) | Control (Rattus norvegicus [10]) | Control (Rattus norvegicus [11]) | Ratio (Rattus norvegicus [12]) | FPT (Rattus norvegicus [17]) | FBP (Rattus norvegicus [18]) | also measured
CCCN(CCC)[C@H]1CCc2cccc(OS(=O)(=O)C(F)(F)F)c2[C@H]1C | 91% | 107% | 0.1 °C | 97% | 236 nM | 80 | 107% | 99% | 99 |  |  | FPT (Rattus norvegicus [4]): 0; FBP (Rattus norvegicus [7]): 0; Cage leaving (Rattus norvegicus [9]): 3
CCCN(CCC)[C@@H]1CCc2cccc(C(=O)NC(C)C)c2[C@@H]1C | 66% | 74% | -2.5 °C | 123% | 38 nM | 54 | 99% | 94% | 76 |  |  | Cage leaving (Rattus norvegicus [13]): 0; FPT (Rattus norvegicus [14]): 5; FBP (Rattus norvegicus [15]): 5
CCCN(C(C)C)[C@H]1CCc2cccc(OC)c2[C@H]1C | 110% | 96% | 0 °C | 87% | 1420 nM | 124 | 103% | 90% | 94 | 0 | 0 | Cage leaving (Rattus norvegicus [16]): 2
CCCN(CCC)[C@@H]1CCc2cccc(O)c2[C@@H]1C | 88% | 225% | -0.2 °C | 121% |  | 72 | 83% | 196% | 275 |  |  | Ki (D(2) dopamine receptor): 30 nM; FPT (Rattus norvegicus [19]): 4; FBP (Rattus norvegicus [20]): 4; Cage leaving (Rattus norvegicus [21]): 0
CCCN(CCC)[C@@H]1CCc2cccc(-c3ccco3)c2[C@@H]1C | 111% | 116% | 0.1 °C | 110% | > 1000 nM | 101 | 91% | 107% | 128 | 0 | 0 | Cage leaving (Rattus norvegicus [22]): 3
CCCN(CCC)[C@H]1CCc2cccc(C(C)=O)c2[C@H]1C | 93% | 130% | 0.1 °C | 99% | 138 nM | 93 | 95% | 93% | 110 | 0 | 0 | Cage leaving (Rattus norvegicus [22]): 3
CCCN(CCC)[C@H]1CCc2cccc(-c3ccco3)c2[C@H]1C | 121% | 102% | 0.1 °C | 108% | 44 nM | 107 | 103% | 109% | 98 | 0 | 0 | Cage leaving (Rattus norvegicus [22]): 3
CCCN(CCC)[C@H]1CCc2ccccc2[C@H]1C | 112% | 92% | 0.1 °C | 107% | > 1000 nM | 104 | 113% | 111% | 81 |  |  | FPT (Rattus norvegicus [4]): 0; FBP (Rattus norvegicus [7]): 0; Cage leaving (Rattus norvegicus [9]): 3
CCCN(CCC)[C@@H]1CCc2cccc(C(=O)OC)c2[C@@H]1C | 78% | 167% | -2.7 °C | 122% |  | 64 | 112% | 194% | 152 |  |  | Cage leaving (Rattus norvegicus [13]): 0; Ki (D(2) dopamine receptor): 58.8 nM; FPT (Rattus norvegicus [14]): 5; FBP (Rattus norvegicus [15]): 5
CCCN(C(C)C)[C@@H]1CCc2cccc(OC)c2[C@@H]1C | 104% | 102% | 0.1 °C | 86% | 116 nM | 116 | 99% | 105% | 102 | 0 | 0 | Cage leaving (Rattus norvegicus [16]): 2
CCCN(CCC)[C@@H]1CCc2cccc(C(C)=O)c2[C@@H]1C | 96% | 192% | -1.7 °C | 99% | 0.56 nM | 97 | 95% | 203% | 200 |  |  | Cage leaving (Rattus norvegicus [13]): 0; Ki (D(2) dopamine receptor): 40 nM; FPT (Rattus norvegicus [14]): 5; FBP (Rattus norvegicus [15]): 5
CCCN(CCC)[C@H]1CCc2cccc(O)c2[C@H]1C | 104% | 118% | -0.3 °C | 109% |  | 95 | 107% | 96% | 112 | 0 | 0 | Cage leaving (Rattus norvegicus [16]): 2
